For 8 compounds, Activity and IC50 results are on record in ChEMBL document CHEMBL1157417, “Synthetic and pharmacological studies on new simplified analogues of the potent actin-targeting Jaspamide” (Bioorg Med Chem, 2008).

The structures appear in SMILES notation. Calls of active or inactive are those of the source. No cut-off for these calls is given here.

Common to all, as to format: functional, cell-based
The subject of assay [1] is A498. The assay is described as follows: Effect on morphology in human A498 cells assessed as cell aberration at 100 umol after 16 hrs by microfilament immunofluorescence assay. In outline: (§1)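 A-498 cells grown to near-confluency on glass coverslips, then exposed 16 h. Cytochalasin B served as the microfilament-depolymerising positive control. Microfilaments stained with monoclonal anti-actin and microtubules with monoclonal anti-β-tubulin, both visualised with fluorescein-conjugated anti-mouse IgG. Scored for binucleation and other cellular aberration.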

The subject of assay [2] is A498. The assay is described as follows: Effect on morphology in human A498 cells assessed as appearance of binucleated cells after 16 hrs by microfilament immunofluorescence assay. In outline:
as §1

Assay [3] relates to A498. The assay is described as follows: Cytotoxicity against human A498 cells after 48 hrs by SRB binding assay. The settings on record: A498, 48 h. In outline: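 A498 kidney adenocarcinoma cells kept in R-MEM with 10% FBS and 50 µg/mL gentamycin, 37 °C, 5% CO2. Seeded at about 15% confluency and left 24 h to attach. Treated in triplicate with varying concentrations for 48 h. Survival read by sulforhodamine B binding as a percentage of control cultures.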

For the compound `C[C@@H]1NC(=O)CCNC(=O)CCCNC(=O)C[C@H](c2ccccc2)NC(=O)[C@@H](Cc2c[nH]c3ccccc23)NC1=O`, the result with A498 [1] was inactive.
With `C[C@@H]1NC(=O)CC/C=C/CCCOC(=O)CCNC(=O)[C@@H](Cc2c[nH]c3ccccc23)NC1=O`, the result with A498 [1] was inactive.
Same read-out and setting: the result for `C[C@@H]1NC(=O)CCCCCCCNC(=O)C[C@H](c2ccccc2)NC(=O)[C@@H](Cc2c[nH]c3ccccc23)NC1=O` reads “inactive”.
On the same count and under the same terms, the result for `C[C@@H]1NC(=O)CCNC(=O)CCCNC(=O)CCNC(=O)[C@@H](Cc2c[nH]c3ccccc23)NC1=O` reads “inactive”; that for `COc1ccc([C@H]2CC(=O)NCCCC(=O)NCCC(=O)N[C@@H](C)C(=O)N[C@H](Cc3c[nH]c4ccccc34)C(=O)N2)cc1`, “inactive”.
Turning to `C=C1[C@@H](C)[C@H]2[C@H](Cc3ccccc3)NC(=O)[C@]23OC(=O)/C=C/[C@H](O)CCC[C@@H](C)C/C=C/[C@H]3[C@@H]1O`, the outcome with A498 [2] was Active.
As to `C[C@@H]1NC(=O)CC/C=C/CCCOC(=O)C[C@H](c2ccccc2)NC(=O)[C@@H](Cc2c[nH]c3ccccc23)NC1=O`, the IC50 in the assay with A498 [3] came out at 25 µM. For the same compound, in the assay with A498 [1], the result was inactive.
The matching figures for `CC1/C=C/CCCOC(=O)C[C@H](c2ccccc2)NC(=O)[C@@H](Cc2c[nH]c3ccccc23)NC(=O)[C@H](C)NC(=O)C1` (stereo not given in full): 25 µM and “inactive”.

One may read the IC50 as the concentration at which inhibition is half-maximal. A higher IC50 goes with weaker potency in that assay.
